Laboratory results published in ChEMBL document CHEMBL4732146, “Nitric oxide-donating and reactive oxygen species-responsive prochelators based on 8-hydroxyquinoline as anticancer agents” (Eur J Med Chem, 2021).
The source made the active and inactive calls. The calls are words filed in the database; no cut-off is given here.

Legend:
[1] = Stability of compound in presence of Cu2+ at 100 uM measured after 1 hr by RP-HPLC analysis; type: physicochemical
In short: (§1)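 Compound (100 µM) incubated at 37 °C for 1 h with one of: ROS species (1 mM), NO solution (1 mM), GSH (200 µM), CuCl₂ (10 µM) or FeCl₃ (10 µM). Percent decomposed was determined by RP-HPLC (ODS column, 0.1% TFA water/methanol gradient, 1 mL/min, 256 nm).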

[2] = Metal chelating activity assessed as compound-Cu2+ complex stoichiometry ratio of […] after 1 hr by Job's plot analysis
[3] = system: SW1990; assay: Cytotoxicity against human SW1990 cells assessed as reduction in cell viability at 10 to 20 uM measured after 48 hrs in presence of ROS quencher NAC by MTT assay; type: functional, cell-based; details: dose 10-20 µM
In short: (§2)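 SW1990 cells pretreated 1 h at 37 °C with 20 mM NAC or 50 µM carboxy-PTIO, then treated 48 h with compound at 10 or 20 µM. Percent cell death by MTT (A490). Mean ± SD, n = 3.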

[4] = Drug metabolism in human SW1990 cells assessed as nitric oxide release by measuring increase in 3-nitrotyrosine-containing cytochrome-c expression at 8 to 12 uM measured after 24 hrs by Western blot analysis; type: ADME, cell-based; details: sw1990, 24 h
In short: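 SW1990 cells treated 24 h, or pretreated 1 h with carboxyl-PTIO (50 µM) before 24 h treatment. Mitochondrial proteins extracted and lysed (30 µg/lane), run on SDS-PAGE, blotted to PVDF and probed with anti-3-nitrotyrosine antibody. Mean ± SD, n = 3.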

[5] = Prodrug activation in peroxynitrite ONOO- assessed as drug decomposition at 100 uM measured after 1 hr by RP-HPLC analysis; in short: as §1
[6] = system: SW1990; assay: Cytotoxicity against human SW1990 cells assessed as reduction in cell viability at 10 to 20 uM measured after 48 hrs in presence of NO scavenger Carboxyl-PTIO by MTT assay; type: functional, cell-based; details: dose 10-20 µM; in short: as §2
[7] = Metal chelating activity assessed as compound-Cu2+ complex formation at 50 uM measured after 40 mins in absence of H2O2 by UV spectrophotometric method
In short: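 Stock in DMSO diluted into PBS (10 mM, pH 7.4) to a final 50 µM, with 50 µM CuCl₂ added and no H₂O₂. UV spectrum recorded over 40 min at room temperature.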

[8] = Stability of compound in pH 7.4 PBS buffer assessed as parent compound remaining measured after 24 hrs by RP-HPLC analysis; type: physicochemical; details: read-out: Stabilty
In short: (§3)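 Compound (1 µM) stirred at 37 °C either in PBS (pH 5.0, 7.4 or 10.0) containing 5% DMSO or in DMEM with 10% FBS. Aliquots were analysed by RP-HPLC (0.1% TFA water/methanol gradient, 256 nm) for remaining intact compound, up to 24 h.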

[9] = Prodrug activation in tBuO at 100 uM measured after 1 hr by RP-HPLC analysis; in short: as §1
[10] = Metal chelating activity assessed as compound-Cu2+ complex formation by measuring intracellular HO level in human SW1990 cells at 10 uM measured after 1 hr in presence of CuCl2 and HO radical scavenger tempol by HO probe based confocal laser scanning microscopic analysis; type: cell-based
In short: (§4)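 SW1990 cells at 80% confluence were loaded with 20 µM HO· probe at 37 °C for 30 min and rinsed. They then received 50 µM CuCl₂, followed by 10 µM compound for 1 h. For the scavenger arm, 1 mM tempol was given for 30 min before CuCl₂. CLSM imaging at λex 570 / λem 650 nm gave mean intensity; n = 3.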

[11] = system: SW1990; assay: Induction of apoptosis in human SW1990 cells assessed as decrease in Bcl-2 expression at 8 to 12 uM measured after 24 hrs by Western blot analysis; type: functional, cell-based; details: dose 8-12 µM
In short: (§5)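 SW1990 cells seeded 5 × 10⁵ per well and grown 24 h at 37 °C, then treated 24 h. Lysates quantified by BCA, resolved by SDS-PAGE and transferred to nitrocellulose. Blocked in 5% milk, probed overnight at 4 °C for cleaved caspase-3, cleaved caspase-9, Bax and Bcl-2, then HRP secondary 2 h. ECL detection.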

[12] = system: SW1990; assay: Cytotoxicity against human SW1990 cells assessed as reduction in cell viability measured after 48 hrs in presence of 10 to 50 uM Cu2+ by MTT assay; type: functional, cell-based; details: dose 10-50 µM
[13] = system: SW1990; assay: Induction of apoptosis in human SW1990 cells at 12 uM measured after 24 hrs in presence of ROS quencher NAC by Annexin V-FITC/propidium iodide staining based flow cytometry; type: functional, cell-based
In short: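 SW1990 cells seeded 5 × 10⁵ per well and grown 24 h, then treated 24 h at 8 or 12 µM. Optional 1 h pretreatment with 20 mM NAC or 50 µM carboxyl-PTIO before 12 µM treatment. Cells stained with annexin V-FITC 15 min and PI 5 min at room temperature in the dark, then analysed by flow cytometry. Mean ± SD, n = 3.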

[14] = system: SW1990; assay: Induction of mitochondrial membrane potential loss in human SW1990 cells at 8 to 12 uM measured after 24 hrs by JC1 staining based flow cytometry; type: functional, cell-based; details: dose 8-12 µM
In short: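 SW1990 cells seeded at 5 × 10⁵ per well, grown 24 h, then exposed to compound for 24 h. Stained with JC-1 per kit instructions. Flow cytometry gave the percentage of cells with healthy or collapsed mitochondrial membrane potential. Mean ± SD, n = 3.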

[15] = Stability of compound in DMEM with 10% fetal bovine serum assessed as parent compound remaining measured after 24 hrs by RP-HPLC analysis; type: cell-free; in short: as §3
[16] = Metal chelating activity assessed as compound-Cu2+ complex formation by measuring intracellular HO level in human SW1990 cells at 10 uM measured after 1 hr in presence of CuCl2 by HO probe based confocal laser scanning microscopic analysis; type: cell-based; in short: as §4
[17] = Metal chelating activity assessed as compound-Cu2+ complex formation by measuring change in wavelength at 50 uM measured after 40 mins in presence of H2O2 by UV spectrophotometric method
In short: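 Compound at 50 µM final in PBS (10 mM, pH 7.4) with 50 µM CuCl₂ and H₂O₂ (500 µM, 10 eq.). UV spectrum tracked over 40 min at room temperature, following peaks at 240, 382 and 210 nm.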

[18] = system: SW1990; assay: Cytotoxicity against human SW1990 cells assessed as reduction in cell viability measured after 48 hrs in presence of FeCl3 by MTT assay; type: functional, cell-based; details: SW1990, 48 h
In short: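 Cells seeded 6 × 10⁴ per well, cultured 24 h at 37 °C under 5% CO₂, then exposed to compound for 48 h, with or without 50 µM CuCl₂ or FeCl₃ co-incubation. MTT added for 4 h at 37 °C, formazan dissolved in DMSO, A490 read. IC50 reported as mean (SD), n = 3.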

[19] = system: SW1990; assay: Induction of apoptosis in human SW1990 cells assessed as increase in cleaved caspase-9 expression at 8 to 12 uM measured after 24 hrs by Western blot analysis; type: functional, cell-based; details: dose 8-12 µM; in short: as §5
[20] = system: SW1990; assay: Induction of apoptosis in human SW1990 cells assessed as increase in Bax-2 expression at 8 to 12 uM measured after 24 hrs by Western blot analysis; type: functional, cell-based; details: dose 8-12 µM; in short: as §5

Stabilty [1]: Stable
Ratio [2]: 0.64
Drug metabolism [4]: Metabolite_Detected
Drug degradation [5]: 20.8%
Activity [7]: inactive
remaining at 24 h [8]: > 80%
Drug metabolism [9]: Metabolite_Notdetected
Activity [17]: 210 nm
Compound: O=C(NCCCOc1no[n+]([O-])c1S(=O)(=O)c1ccccc1)c1ccc2cccc(OCc3ccc(B(O)O)cc3)c2n1
Activity [3]: inactive
Activity [6]: inactive
Activity [10]: inactive
Activity [11]: Active
Activity [12]: Dose-dependent effect
Activity [13]: inactive
Activity [14]: Active
Stability [15]: > 80%
Activity [16]: Active
IC50 [18]: 15.4 µM
Activity [19]: Active
Activity [20]: Active
